S1P4 ag = S1P4 receptor agonists, primary screen, cell-based; S1P4-expressing cell line, agonist reporter assay; activation, % at 4.98 µM; 220,000 tested, 0.35% active; in the data active means activation above about 11%;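 further: 0% = DMSO vehicle and 100% = reference agonist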
Target sequence (O95977 whole entry, looked up): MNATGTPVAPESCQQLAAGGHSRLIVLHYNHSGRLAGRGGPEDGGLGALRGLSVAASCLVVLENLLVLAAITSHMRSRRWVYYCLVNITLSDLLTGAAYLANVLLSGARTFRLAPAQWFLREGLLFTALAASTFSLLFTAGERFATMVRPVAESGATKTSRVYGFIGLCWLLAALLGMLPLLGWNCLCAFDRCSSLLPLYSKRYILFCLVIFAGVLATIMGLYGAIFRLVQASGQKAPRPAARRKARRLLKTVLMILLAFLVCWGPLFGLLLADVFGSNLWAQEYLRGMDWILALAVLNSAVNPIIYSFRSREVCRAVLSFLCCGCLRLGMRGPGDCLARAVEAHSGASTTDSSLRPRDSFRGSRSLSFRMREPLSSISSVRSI
S1P4 antagonist = S1P4 receptor antagonists, primary screen, cell-based; Sphingosine 1-phosphate receptor 4 (Homo sapiens), O95977; S1P4-expressing cells, antagonist mode, reporter read-out; inhibition, % at 4.98 µM; 220,000 tested, 0.26% active; in the data active means inhibition above about 29%;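 further: 0% = wells stimulated with agonist and 100% = vehicle wells without agonist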
TNF necrop inh = inhibitors of TNF-alpha triggered necroptosis, primary screen, cell-based, Jurkat FADD-/-, single concentration; Jurkat FADD-/- TNF necroptosis rescue, ATP luminescence, 24 h; 0 = TNF only, 100 = no-TNF cells; activation (protection from cell death), % at 10 µM; 220,000 tested, 0.068% active;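 active means activation, meaning protection from cell death, of at least 50% relative to plate controls; inactive means activation below 50%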;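 further: necroptosis triggered by 40 ng/mL TNF-alpha added together with compound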
Tb hexokinase = Trypanosoma brucei hexokinase 1 inhibitors, primary screen, biochemical, G6PDH-coupled NADH absorbance, MLSCN library; hexokinase 1 [Trypanosoma brucei]; recombinant TbHK1, G6PDH-coupled NADH A340; inhibition, % at 10 µM; 220,000 tested, 0.11% active;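 active means inhibition of 50% or more in the single-dose primary screen; inactive means inhibition below 50%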
Dynein cargo inh = inhibitors of GR-EGFP nuclear translocation, primary screen, dynein cargo transport inhibitor project, imaging, high-content, 3617.4 mouse cells. 220,000 tested, 0.47% active. z-score, hits read low. test concentration mostly 20 µM; stimulated with dexamethasone, 1 µM; hits give low values;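 active means plate z-score of nuclear minus cytoplasmic receptor signal below a set negative limit, without overly bright fluorescence or cell loss, cut at about -3.5 in these data, passing the limit was not always enough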;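 further: z-score of nuclear minus cytoplasmic ring GR-EGFP intensity difference per well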
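Buffer or medium: tetracycline-free induction medium containing charcoal-stripped FBS / Reagent: dexamethasone agonist, 1.0 µM final, for 30 min / Technique: automated 10x imaging of fixed Hoechst-stained cells / Times: induction 48 h, compound 1 h, agonist 30 min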
L929 necroptosis = inhibitors of zVAD-triggered necroptosis, primary screen, L929 cells. 220,000 tested, 0.38% active. L929 zVAD necroptosis rescue, ATP luminescence, 24 h; with zVAD 60 µM. viability rescue, % at 10 µM. AID 1377, 2008;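 active means activation, scaled between plate controls, above about 75%, limit read from the data; inactive means activation under that limit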;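 further: 0% = zVAD with DMSO and 100% = DMSO alone without zVAD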
zVAD death conf = inhibitors of zVAD-triggered necroptosis in L929, confirmation, L929 cells, duplicate runs | shares compounds with L929 necroptosis | activation (protection from necroptosis), % at 10 µM | L929 zVAD-induced necroptosis rescue, ATP luminescence, 24 h | 760 tested, 16% active | AID 463117, 2010;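 active means mean protection from necroptosis of at least 50% over duplicate tests; inactive means mean protection below 50%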;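 further: 0% = cells with zVAD alone and 100% = vehicle cells without zVAD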
* marks the source's active call; other numbers are inactive results; nt = no result given. The list is not random: actives were taken first. Their share in the collection is about 1.5%.

SMILES	S1P4 ag	S1P4 antagonist	TNF necrop inh	Tb hexokinase	Dynein cargo inh	L929 necroptosis	zVAD death conf
CCC(=O)Nc1ccc2c(c1)ncn2-c1ccccc1C	0	10	1	7	1.4	1	nt
COc1ccc(Nc2nnc(-c3ccc(O)cc3)c3ccccc23)cc1	0	-8	-7	-6	-0.88	75*	39
CNC(=O)c1ncoc1-c1ccc(Cl)cc1	3	4	-5	-3	-0.35	0	nt
CNc1nc(C)nc(N/N=C/c2ccccc2)n1	2	-12	16	1	0.0055	76*	1
N#C/C(=C\C=C\c1ccccc1[N+](=O)[O-])C(=O)NC1CCCCC1	0	-10	-2	-17	0.65	75*	0
O=C(CSC1=NCCN1)NC12CC3CC(CC(C3)C1)C2	1	1	-8	7	-0.71	85*	2
CC(C)CNC(=O)NC(=O)COC(=O)Cn1cnc2ccccc2c1=O	0	-9	0	4	-1	1	nt
C=CCn1c(-c2ccc3ncccc3c2)n[nH]c1=S	1	-5	-2	-18	-0.56	0	nt
COCCCNC(=O)Cn1c(=O)n(CCCCCC(=O)Nc2ccccc2)c(=O)c2sccc21	3	-13	1	36	-0.79	0	nt
c1ccc(-c2csc(Nc3ncccn3)n2)cc1	4	-21	3	0	-0.99	6	nt
O=C(CSc1nnnn1-c1ccc2c(c1)OCCO2)Nc1nc2c(s1)CCCC2	0	6	2	-1	-0.18	84*	74*
COC(=O)Nc1ccc2c(c1)ncn2C1CCCCC1	0	-16	1	0	0.77	59	nt
Oc1ccc(Nc2nnc(-c3ccc(O)cc3)c3ccccc23)cc1	-2	20	-2	-9	-0.033	81*	1
CC(=O)n1nc(-c2ccccc2)nc1NCc1cccs1	-1	-7	2	-3	-0.23	86*	5
Cc1ccc2c(c1)C(=O)C(=O)N2CC(=O)Nc1ccccc1NC(=O)c1ccccn1	2	-11	-12	-7	0.079	0	nt
COC(=O)C1=C(NC(=O)c2ccccc2C)CCS1	-1	-5	-2	-13	2.2	1	nt
O=C(Nc1ccccc1N1CCCC1)c1cc2ccccc2o1	1	-9	-1	-5	-0.79	0	nt
Cc1cc(Br)ccc1NC(=O)CNC(=O)Cn1ncc(Cl)c(Cl)c1=O	2	-18	-9	-3	-1.1	55	nt
Cc1ccc2c(c1)C(C)CC(C)(C)N2C(=O)NC1CCCCC1 (configuration not stated)	1	9	7	1	0.36	88*	82*
CN1CCN(c2ccccc2NC(=O)c2cc3ccccc3o2)CC1	0	-17	3	-8	0.036	78*	31
N#C/C(=C\c1ccc(OCc2cccc(C(=O)O)c2)cc1)C(=O)NCc1ccco1	1	0	4	-4	-0.16	2	nt
COc1ccc(C(=O)NC(=S)Nc2cccnc2)cc1[N+](=O)[O-]	-2	16	1	7	1.7	-1	nt
O=C(CSc1nnc(-c2ccccc2Br)o1)N1CCN(C(=O)c2ccco2)CC1	0	2	-1	4	-0.35	86*	38
Brc1csc(/C=N/Nc2nc3ccccc3s2)c1	2	2	7	-10	0.88	76*	2
Cn1ncc2c(Nc3ccc4ccccc4c3)ncnc21	0	1	-3	-11	0.42	92*	3
SMILES	S1P4 ag	S1P4 antagonist	TNF necrop inh	Tb hexokinase	Dynein cargo inh	L929 necroptosis	zVAD death conf
CN1CCN(c2ccc(-c3ccnn3C(=O)Nc3ccccc3)cc2)CC1	-1	7	9	-3	-0.12	84*	29
COc1ccc(-n2cnc3cc(NCc4ccccn4)ccc32)cc1	0	9	0	-4	-0.84	78*	66*
O=C(Cn1nnc(-c2ccc(NC(=O)c3ccccc3F)cc2)n1)NCc1ccc(F)cc1	-2	-15	3	8	0.11	84*	38
CCOc1ccc(/C=C\C(C)=N\O)cc1	-2	-9	8	-8	-1.2	99*	31
Cc1cnc(NC(=O)c2cc3ccccc3o2)s1	1	-5	10	-18	-0.38	81*	0
O=C(/C=C/c1ccco1)Nc1ccc(C(=O)N2CCOCC2)cc1	0	-8	-1	-51	-0.7	1	nt
Cc1ccc(NC(=O)c2noc3c2CCCCC3)cc1	1	-3	2	-3	-0.54	82*	2
C/C(=N\OCC(=O)Nc1ccc2c(c1)OCCO2)c1ccc2c(c1)OCCO2	0	-8	1	-2	0.19	86*	4
O=C(NNC1=NC2(CCCC2)Cc2ccccc21)c1ccncc1	1	-1	1	-23	0.74	3	nt
COc1cc(/C=C2/CC/C(=C/c3ccc(O)c(OC)c3)C2=O)ccc1O	1	-19	-25	-22	-1	5	nt
C(=N\Nc1nc2ccccc2[nH]1)/c1ccncc1	1	-4	30	-25	0.88	78*	51*
COc1ccccc1N(C)S(=O)(=O)c1ccc(C(=O)OCC(=O)c2c[nH]c3ccccc23)cc1	-1	-6	3	1	0.4	2	nt
N#CCCn1cc(/C=N/O)c(-c2ccccc2)n1	-3	-14	1	-2	-0.38	0	nt
O=C(NCc1ccccc1)C(c1cccnc1)N(Cc1ccco1)C(=O)c1ccccn1 (configuration not stated)	0	-6	-3	3	-0.35	0	nt
CCn1c(NC(=O)c2cccs2)nc2ccccc21	2	8	28	-16	-0.61	81*	3
CCCCC(CC)CNC(=O)c1ncn[nH]1 (configuration not stated)	2	8	1	-8	-0.72	9	nt

Assay outcomes (PubChem BioAssay)
